We go through 9 compounds from ChEMBL document CHEMBL4152277, “Structure-activity relationships of β-hairpin mimics as modulators of amyloid β-peptide aggregation” (Eur J Med Chem, 2018).

The target in assay [1] is Amyloid-beta precursor protein (Homo sapiens) (UniProt P05067). The assay is described as follows: Inhibition of amyloid beta (1 to 42) (unknown origin) aggregation assessed as increase in time of half-life of aggregation at 100 uM using compound dissolved in DMSO measured after 42 hrs by Thioflavin T fluorescence assay relative to control. Also on record: scale not given: the % may be the effect or the level left. Summed up: (§1)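 Aβ1-42 dissolved in 1% aqueous ammonia at 1 mM, diluted to 0.2 mM in 10 mM Tris-HCl, 100 mM NaCl pH 7.4 just before use. Final 10 µM peptide added to 40 µM ThT with compound (final DMSO 0.5% v/v), room temperature. Triplicate wells, ex/em 440/480 nm for 42 h, read 2–4 times on different days. t1/2 extension and plateau F reduction are computed as % of peptide-alone values.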
Sequence of Amyloid-beta precursor protein (Homo sapiens) (P05067 whole entry): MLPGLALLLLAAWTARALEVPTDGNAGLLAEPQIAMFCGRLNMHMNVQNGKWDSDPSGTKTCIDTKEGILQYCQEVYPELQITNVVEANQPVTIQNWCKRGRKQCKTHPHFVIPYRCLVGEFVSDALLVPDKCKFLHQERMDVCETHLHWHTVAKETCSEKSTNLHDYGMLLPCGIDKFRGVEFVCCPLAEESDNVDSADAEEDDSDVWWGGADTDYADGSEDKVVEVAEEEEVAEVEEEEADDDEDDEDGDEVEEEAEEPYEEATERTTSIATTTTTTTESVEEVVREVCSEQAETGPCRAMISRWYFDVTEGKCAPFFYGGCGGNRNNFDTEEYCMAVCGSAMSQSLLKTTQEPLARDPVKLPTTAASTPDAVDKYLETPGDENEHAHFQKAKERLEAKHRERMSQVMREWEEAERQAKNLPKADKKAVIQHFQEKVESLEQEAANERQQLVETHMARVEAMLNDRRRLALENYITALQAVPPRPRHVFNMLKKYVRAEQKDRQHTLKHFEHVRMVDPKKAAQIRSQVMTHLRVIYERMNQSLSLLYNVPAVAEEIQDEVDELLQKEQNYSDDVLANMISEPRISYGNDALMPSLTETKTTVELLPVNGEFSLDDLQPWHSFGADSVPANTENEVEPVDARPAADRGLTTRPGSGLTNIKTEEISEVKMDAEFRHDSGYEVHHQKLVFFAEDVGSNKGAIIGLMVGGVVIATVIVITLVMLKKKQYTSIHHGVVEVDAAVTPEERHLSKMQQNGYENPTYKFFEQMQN

The target is the same in assay [2]. Description: Inhibition of amyloid beta (1 to 42) (unknown origin) aggregation assessed as increase in time of half-life of aggregation at 10 uM using compound dissolved in DMSO measured after 42 hrs by Thioflavin T fluorescence assay relative to control. Also on record: scale not given: the % may be the effect or the level left. Summed up:
as §1

The target is the same in assay [3]. The assay is described as follows: Inhibition of amyloid beta (1 to 42) (unknown origin) aggregation assessed as reduction in intensity of fluorescence plateau of aggregation at 100 uM using compound dissolved in DMSO measured after 42 hrs by Thioflavin T fluorescence assay relative to control. Details: scale not given: the % may be the effect or the level left. Put shortly:
as §1

Assay [4] shares this target. Description: Inhibition of amyloid beta (1 to 42) (unknown origin) aggregation assessed as reduction in intensity of fluorescence plateau of aggregation at 10 uM using compound dissolved in DMSO measured after 42 hrs by Thioflavin T fluorescence assay relative to control. Details: scale not given: the % may be the effect or the level left. Summed up:
as §1

Assay [5] has the same target. The assay is described as follows: Inhibition of amyloid beta (1 to 42) (unknown origin) aggregation assessed as increase in time of half-life of aggregation at 100 uM using compound dissolved in water measured after 42 hrs by Thioflavin T fluorescence assay relative to control. Details: scale not given: the % may be the effect or the level left. Put shortly:
(§2)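 ThT kinetics of 10 µM Aβ1-42 (from 1 mM ammonia stock, diluted in 10 mM Tris-HCl, 100 mM NaCl, pH 7.4) with 40 µM ThT at room temperature. Compound is dissolved in water (0.5% v/v) rather than DMSO and used at 10:1 compound/peptide. Fluorescence 440/480 nm over 42 h. t1/2 and plateau F are expressed as % change versus peptide alone.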

For assay [6] the target is unchanged. Description: Inhibition of amyloid beta (1 to 42) (unknown origin) aggregation assessed as increase in time of half-life of aggregation at 1 uM using compound dissolved in DMSO measured after 42 hrs by Thioflavin T fluorescence assay relative to control. Summed up:
as §1

Assay [7] shares this target. Description: Inhibition of amyloid beta (1 to 42) (unknown origin) aggregation assessed as reduction in intensity of fluorescence plateau of aggregation at 100 uM using compound dissolved in water measured after 42 hrs by Thioflavin T fluorescence assay relative to control. Details: scale not given: the % may be the effect or the level left. Put shortly:
as §2

For assay [8] the target is unchanged. The assay is described as follows: Inhibition of amyloid beta (1 to 42) (unknown origin) aggregation assessed as reduction in intensity of fluorescence plateau of aggregation at 1 uM using compound dissolved in DMSO measured after 42 hrs by Thioflavin T fluorescence assay relative to control. Details: scale not given: the % may be the effect or the level left. Put shortly: as §1

For assay [9] the target is unchanged. The assay is described as follows: Inhibition of amyloid beta (1 to 42) (unknown origin) aggregation at 1 to 100 uM treated immediately or 3 hrs after fibrillization kinetics by Thioflavin T fluorescence assay. Summed up:
(§3)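 Same ThT set-up (10 µM Aβ1-42, 40 µM ThT, Tris-HCl/NaCl pH 7.4, room temperature, 440/480 nm), except compound is added at the start of kinetics or 3, 19 or 44 h after it. Tested at 1:1 and 10:1 compound/peptide ratios.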

Assay [10] shares this target. Description: Inhibition of amyloid beta (1 to 42) (unknown origin) aggregation at 1 to 100 uM treated at 19 to 44 hrs after fibrillization kinetics by Thioflavin T fluorescence assay. Summed up:
as §3

Assay [11] has the same target. Description: Inhibition of amyloid beta (1 to 42) (unknown origin) aggregation at 100 uM after 42 hrs by uranyl acetate staining based transmission electron microscopic method. Put shortly: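 Samples are prepared as for ThT: 10 µM Aβ1-42 in 10 mM Tris-HCl, 100 mM NaCl pH 7.4, ±100 µM compound, incubated 42 h. Aliquots adsorbed 2 min on 300-mesh carbon grids, washed, dried, negatively stained 45 s and imaged by TEM.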

For assay [12] the target is unchanged. The assay is described as follows: Inhibition of amyloid beta (1 to 42) (unknown origin) oligomerization assessed as amyloid beta monomer level at 100 uM after 6 hrs by capillary electrophoresis method (reference value: 4%). Details: scale not given: the % may be the effect or the level left. Put shortly:
(§4)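 Aβ1-42 reconstituted at 100 µM final in 20 mM phosphate pH 7.4 with 2.5% v/v DMSO (compound stock or control), compound at 10:1 ratio. Profiles taken at 0, 2, 6 and 12 h. CE in fused silica capillary, 80 mM phosphate pH 7.4, −30 kV, 20°C, UV 190 nm. Monomer peak area is related to that of peptide alone at 0 h.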

For assay [13] the target is unchanged. The assay is described as follows: Inhibition of amyloid beta (1 to 42) (unknown origin) oligomerization assessed as amyloid beta monomer level at 100 uM after 12 hrs by capillary electrophoresis method (reference value: 0%). Also on record: scale not given: the % may be the effect or the level left. Summed up: as §4
Assay [14] has the same target. The assay is described as follows: Inhibition of amyloid beta (1 to 42) (unknown origin) oligomerization assessed as increase in amyloid beta monomer level at 100 uM up to 2 hrs by capillary electrophoresis method. Put shortly: as §4

Structures are written as SMILES. Active and inactive are the calls of the source. The calls are words filed in the database; no cut-off is given here.

Turning to `COc1ccc(NC(C)=O)cc1C(=O)NNC(=O)[C@H](CCCCN)NC(=O)[C@@H]1CCCN1[C@@H]1CN(C(=O)[C@@H](NC(=O)[C@H](C)N)C(C)C)CC[C@H]1N`, the result in assay [1], in assay [2] and in [4] was inactive. For the same compound, the Activity in [3] was found to be 18%.
As to `COc1ccc(NC(C)=O)cc1C(=O)NNC(=O)[C@H](CCCCN)NC(=O)[C@@H]1CCCN1[C@@H]1CN(C(=O)[C@@H](NC(=O)[C@H](C)N)C(C)C)CC[C@H]1NC(=O)OC(C)(C)C`, the Activity was 29% in assay [1], 13% in [2] and 43% in [3]. Also, the outcome in assay [4] was inactive.
For the compound `COc1ccc(NC(C)=O)cc1C(=O)NNC(=O)[C@H](CCCCN)NC(=O)[C@@H]1CCCN1[C@@H]1CN(C(=O)[C@@H](NC(=O)[C@H](C)NC(=O)OC(C)(C)C)C(C)C)CC[C@H]1NS(=O)(=O)c1ccc(C)cc1`, the results for the Activity in assay [1] and in [2] were 59% and 23%, respectively. Besides, the outcome in assay [3] and in assay [4] was inactive.
For the compound `COc1ccc(NC(C)=O)cc1C(=O)NNC(=O)[C@H](CCCCN)NC(=O)[C@@H]1CCCN1[C@@H]1CN(C(=O)[C@@H](NC(=O)[C@H](C)NC(=O)[C@@H](N)C(C)C)C(C)C)CC[C@H]1NS(=O)(=O)c1ccc(C)cc1`, the Activity in [1] came to 30%; in [5], 58%; in assay [3], 32%; in assay [7] it was 35%. Moreover, the outcome in assay [2], in assay [6], in assay [4] and in assay [8] was inactive.
In the case of `COc1ccc(NC(C)=O)cc1C(=O)NNC(=O)[C@H](CCCCNC(=O)OCc1ccccc1)NC(=O)[C@@H]1CCCN1[C@@H]1CN(C(=O)[C@@H](NC(=O)[C@H](C)NC(=O)OC(C)(C)C)C(C)C)CC[C@H]1NS(=O)(=O)c1ccc(C)cc1`, the outcome in [1], in [2], in assay [3] and in assay [4] was inactive.
Turning to `COc1ccc(NC(C)=O)cc1C(=O)NNC(=O)[C@H](CCCCN)NC(=O)[C@@H]1CCCN1[C@@H]1CN(C(=O)[C@@H](NC(=O)[C@H](C)N)C(C)C)CC[C@H]1NS(=O)(=O)c1ccc(C)cc1`, the Activity in assay [1] was determined as 76%; in [5], 96%; in assay [2], 36%; in assay [3], 66%; in assay [7], 81%; in assay [4], 38%. The values for the Activity in assay [8], in assay [12] and in assay [13] were 38%, 49% and 31%, respectively. Also, in assay [6], the outcome was inactive. In addition, the inhibition result in assay [9] and in assay [11] was “Active” throughout. The inhibition entry in assay [10] and in [14] was “inactive” each time.
Take `COc1ccc(NC(C)=O)cc1C(=O)NNC(=O)[C@H](CCCCN)NC(=O)[C@@H]1CCCN1[C@@H]1CN(C(=O)[C@@H](NC(=O)[C@H](C)N)C(C)C)CC[C@H]1NS(=O)(=O)c1ccc(N)cc1`: the Activity in assay [1] amounted to 56%; in assay [2], 27%; in assay [3], 54%. For the same compound, in [4], the outcome was inactive. Further, the inhibition entry in assay [11] was “Active”.
As for `CSCC[C@H](NC(=O)[C@H](CC(C)C)NC(=O)CN)C(=O)N[C@H](C(=O)NCC(=O)N1CC[C@@H](NS(=O)(=O)c2ccc(C)cc2)[C@H](N2CCC[C@H]2C(=O)N[C@@H](CCCCN)C(=O)N[C@@H](CC(C)C)C(=O)N[C@H](C(=O)N[C@@H](Cc2ccccc2)C(=O)N[C@@H](Cc2ccccc2)C(N)=O)C(C)C)C1)C(C)C`, the outcome in assay [1] and in assay [2] was inactive. Also, the Activity in assay [3] is 97%; in assay [4], 90%.
For `COC(=O)[C@@H]1CCCN1[C@@H]1CNCC[C@H]1NS(=O)(=O)c1ccc(C)cc1`, the outcome in assay [1], in [2] and in assay [4] was inactive. Also, the Activity in assay [3] amounted to 23%.
